Experimental data gathered from unrelated publications.
Protocols differ between the studies behind these lines.
Target: Calcium/calmodulin-dependent protein kinase kinase 1 (CAMKK1, Homo sapiens, UniProt Q8N5S9)

| SMILES | assay | setting | endpoint | result |
| --- | --- | --- | --- | --- |
| Cc1nccc(COC(=O)N2C[C@@H]3[C@@H](CNC(=O)c4ccc5[nH]nnc5c4)[C@@H]3C2)n1 | cell-free assay, competition with immobilised ligand | 1 µM | remaining binding | 100% |
| Nc1ncnc2occ(-c3ccc(NC(=O)Nc4cc(C(F)(F)F)ccc4F)cc3)c12 | cell-free assay, inhibitor | 20 µM | remaining signal | 28% |
| CCCOc1ccc([C@H]2[C@H](C(=O)O)[C@@H](c3ccc4c(c3)OCO4)CN2CC(=O)Nc2c(CC)cccc2CC)cc1 | cell-free assay, competition with immobilised ligand | 1 µM | remaining binding | 86% |
| CC(C)(O)[C@H]1CC[C@H](Nc2ccc3ncc(-c4cccc(C(F)(F)F)c4)n3n2)CC1 | enzyme activity, inhibitor | 1 µM | remaining activity | 91.8% |
| O=C1NC(=O)c2cc(Nc3ccc(F)cc3)c(Nc3ccc(F)cc3)cc21 | cell-free assay | 0.5 µM | remaining signal | 90.2% |
| O=C(Nc1cnn(-c2csc(C(=O)NC3COC3)c2)c1)Nc1ccccc1Cl | enzyme activity, inhibitor | 5 µM | remaining activity | 130% |
| O=C1Nc2ccc(Cl)cc2C1=Cc1cc(Cl)c(O)c(Cl)c1 | cell-free assay | 0.5 µM | remaining signal | 52.5% |
| O=c1nc(-c2ccccn2)sc2ccccc12 | binding, competition with immobilised ligand | 1 µM | remaining binding | 96% |
| COc1cc(Nc2c(C#N)cnc3cc(OCCCN4CCN(C)CC4)c(OC)cc23)c(Cl)cc1Cl | cell-free assay | 0.5 µM | remaining signal | 84.8% |
| CCCCNc1ncc2c(-c3ccc(F)cc3)nn(C[C@H]3CC[C@H](N)CC3)c2n1 | target engagement in cells, inhibitor, chemoproteomics | 20 mM | inhibition | 20.6% |
| COCCOc1nc(-c2ccc(Cl)nc2)nc2c1CN(C(=O)c1ncn3ccccc13)CC2 | cell-free assay, competition with immobilised ligand | 0.1 µM | remaining binding | 100% |
| CN(c1ncccc1CNc1nc(Nc2ccc3c(c2)CC(=O)N3)ncc1C(F)(F)F)S(C)(=O)=O | enzyme activity, inhibitor | 1 µM | inhibition | 46% |
| CCCCN(CCCC)C(=O)CN1C[C@H](c2cc(OC)c3c(c2)OCO3)[C@@H](C(=O)O)[C@@H]1CC(C)(C)CCC | cell-free assay, competition with immobilised ligand | 1 µM | remaining binding | 100% |
| CCN1CCC2(CC1)NC(=O)c1c(c3ccc(Cl)c(Cl)c3n1C)C2C#N (racemic) | thermal stability, DSF | 10 µM | ΔTm | -0.1 °C |
| CC(C)(C)c1nc2c(s1)c1nc(N)ncc1c1ccc(NS(=O)(=O)c3c(F)cccc3F)c(F)c12 | enzyme activity, inhibitor, radiometric | 1 µM | remaining activity | 88% |
| Cn1c2c(c3ccc(Cl)c(Cl)c31)C(C#N)C1(CCN(C(=O)OC(C)(C)C)CC1)NC2=O (racemic) | thermal stability, DSF | 10 µM | ΔTm | -0.1 °C |
| COc1ccc2c(c1)O[C@H](c1ccc(OC)c(OC)c1)C[C@@H]2NC(=O)C1(c2ccc3c(c2)OC(F)(F)O3)CC1 | cell-free assay, competition with immobilised ligand | 1 µM | remaining binding | 100% |
| Cc1sc(C(=O)NC2COC2)cc1-n1cc(NC(=O)Nc2c(F)cccc2Cl)cn1 | enzyme activity, inhibitor | 10 µM | remaining activity | 121% |
| Cn1c2c(c3ccc(Cl)c(Cl)c31)C(C#N)C(C)(C)NC2=O (stereo not shown) | thermal stability, DSF | 10 µM | ΔTm | 2.6 °C |
